Measured values published in paper PMC10245909 (bioRxiv, 2023).
Where a name gives a salt, the structure may show the parent alone. Values belong to the molecule of their own block, whether it stands above or below them.

How the values were obtained:
C. parvum [1] = experiment: C. parvum growth assay in HCT-8 cells; assay type: cell-based, Cryptosporidium parvum; settings: for EC50: HCT-8, 24 h; for Cp infection, treatment started 4 hpi: 4 – 24 hpi; for Cp growth, treatment 0 – 4 hpi only: first four hours of infection only
C. parvum [2] = experiment: Initial screen of gut metabolites on C. parvum growth in HCT-8 cells; assay type: cell-based, Cryptosporidium parvum; settings: 24 hpi, metabolite at 1 mM (0.1 mM for bile acids/salts)
How it was run: (§1)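 Confluent HCT-8 cells (1.5 × 10^5/well, grown ~24 h) were infected with 5 × 10^5 bleached oocysts together with a single metabolite diluted in culture medium (1 mM or 0.1 mM) for 24 h. Parasite and host cell numbers are given as ratios to PBS control wells on the same plate. Each metabolite was run in triplicate across six separate experiments.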

AhR = settings: cited from earlier work
C. parvum [3] = experiment: Metabolite treatment of C. parvum-infected GKO mice; assay type: in vivo, mouse
C. parvum [4] = experiment: Air-liquid interface; assay type: cell-based, Cryptosporidium parvum; settings: for time after washout to significant recovery in Cp growth: treated 48 h at EC50 concentration; for EC50 / EC90: Cryptosporidium parvum; for EC50: read-out: EC50 for Cp in ALI cultures; for EC90: read-out: EC90 for Cp in ALI cultures
How it was run: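 ALI transwells were coated with 10% Matrigel and seeded with irradiated mouse 3T3 fibroblasts (8 × 10^4/transwell). Top medium was removed after 7 days, and 5 × 10^4 oocysts were added on top 3 days later. After ~4 h the tops were washed twice with DPBS and day-0 wells scraped. Test compound at three levels or 1% DMSO went in the bottom medium for ~48 h, then transwells moved to normal medium. Parasite genome eq. by DNA extraction, normalized to DMSO at each time point; six replicates (3 technical × 2 experiments).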

C. parvum [5] = experiment: Antibody and EdU labeling of C. parvum life cycle stages in HCT-8 cells; assay type: cell-based, Cryptosporidium parvum; settings: EC90 concentrations; for life cycle stage progression: first 24 hpi, EdU pulses
Cp mitosome = experiment: Mitotracker CMXRos staining of C. parvum mitosome; assay type: cell-based, Cryptosporidium parvum; settings: 2 x EC90 indole 1.76 mM, 7CNI 1 mM, CCCP 10 μM; 2 h or 24 h
How it was run: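 HCT-8 cells on coverslips were infected with 5 × 10^5 oocysts, washed twice with DPBS, and exposed in 1% DMSO medium either 22–24 hpi (2 h) or continuously to 24 hpi. MitoTracker Red CMXRos (50 nM final) was added 45 min before fixation at 24 hpi. Staining used 1E12 with Alexa Fluor 488 secondary plus Hoechst. Four replicates (2 technical × 2 experiments).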

HCT-8 cells [6] = experiment: Host nuclei in growth assay with mitochondrial inhibitors; assay type: cell-based, human; settings: for host cell toxicity at Cp-inhibitory levels: HCT-8, 24 h, at EC50 levels
How it was run: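 Confluent HCT-8 cells (1.5 × 10^5/well) were infected with 1 × 10^5 bleached oocysts and exposed ~24 h to test compounds, serially diluted 1:2 from 40 μM (final, 1% DMSO). Cells were fixed in 4% formaldehyde, permeabilized/blocked in 0.1% Triton-X/1% BSA, Hoechst-stained and counted, with values relative to the 1% DMSO control mean. Four replicates (2 technical × 2 experiments).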

[7] = test system: AhR target genes AhRR and CYP1A1; settings: HCT-8 AhR KO 1 and KO 2, VAF347 500 nM, 24 h
C. parvum [8] = settings: dietary supplementation, malnourished neonatal mice; cited from earlier work
HCT-8 cells [9] = experiment: Host cell numbers in the initial metabolite screen; assay type: cell-based, human; settings: metabolite at 1 mM, 24 h
How it was run: as §1

C. parvum [10] = experiment: C. parvum growth assay in HCT-8 AhR KO cell lines; assay type: cell-based, Cryptosporidium parvum; settings: HCT-8 AhR KO cells, 24 h, indole 1 mM, 4HI 1 mM
HCT-8 cells [11] = experiment: Seahorse metabolic assays; assay type: cell-based, human; settings: 18 h
C. parvum [12] = settings: neonatal mice, only when gut microflora present; cited from earlier work
[13] = Cryptosporidium parvum, read-out: Cp EC50
[14] = Cryptosporidium parvum, HCT-8, read-out: EC90 for Cp, HCT-8 cells
[15] = indole 0.5-2 mM, 7CNI 0.25-1 mM

EC50 (C. parvum [1]; [13]): 1260 µM
Molecule: Oc1cccc2[nH]ccc12 [4-hydroxyindole]
effect on Cp growth (Cp numbers relative to PBS control) (C. parvum [2]): significantly inhibited

Molecule: Cc1cccc2[nH]ccc12 [4-methylindole]
AhR signaling in vitro (AhR): activate AhR signaling

Molecule: O=C(O)Cc1c[nH]c2ccc(O)cc12 [5-hydroxyindole-3-acetic acid]
effect on Cp growth (Cp numbers relative to PBS control) (C. parvum [2]): no effect

Molecule: Cc1ccc2cc[nH]c2c1 [6-methylindole]
AhR signaling in vitro (AhR): activate AhR signaling

Molecule: N#Cc1cccc2cc[nH]c12 [7-cyanoindole]
survival rate (C. parvum [3]; 50 mg/kg BID 7 days): did not significantly increase survival rate
mean Cp oocysts per mg feces by 9 dpi (C. parvum [3]; 50 mg/kg BID 7 days, after end of treatment): rebounded
body weight vs vehicle- or indole-treated mice (C. parvum [3]; 50 mg/kg BID, 5 and 7 dpi): weighed significantly more
EC90 (C. parvum [1]; [14]): 500 µM
Cp infection, treatment started 4 hpi (C. parvum [1]; EC90 concentrations): significantly inhibited Cp infection
Cp growth, treatment 0 – 4 hpi only (C. parvum [1]; EC90 concentrations): neither indole nor 7CNI inhibited Cp growth
time after washout to significant recovery in Cp growth (C. parvum [4]; ALI): 4 days
EC50 (C. parvum [4]): 379 µM
EC90 (C. parvum [4]): 688 µM
life cycle stage progression (C. parvum [5]): delayed progression through sequential life cycle stages

Molecule: COc1cccc2cc[nH]c12 [7-methoxyindole]
AhR signaling in vitro (AhR): activate AhR signaling

Molecule: N#CC(C#N)=NNc1cccc(Cl)c1 [CCCP, carbonyl cyanide m-chlorophenyl hydrazone]
Mitotracker staining of Cp mitosomes (Cp mitosome): decreases Mitotracker staining
host toxicity at high concentration (HCT-8 cells [6]; HCT-8, 40 μM and 20 μM): observed host toxicity
host cell toxicity at Cp-inhibitory levels (HCT-8 cells [6]): not due to host cell toxicity

Molecule: FC(F)(F)c1ccc(Nc2nccc(-c3cccc(Cl)c3)n2)cc1 [VAF347]
CYP1A1 gene expression in AhR KO lines [7]: lost the ability to upregulate CYP1A1 gene expression

Molecule: N=C(N)NCCC[C@H](N)C(=O)O [arginine]
severity of C. parvum infection (C. parvum [8]): decrease severity of C. parvum infection

Molecule: C[C@H](CCC(=O)O)[C@H]1CC[C@H]2[C@@H]3CC[C@@H]4C[C@H](O)CC[C@]4(C)[C@H]3C[C@H](O)[C@]12C [deoxycholate, sodium deoxycholate]
effect on Cp growth (Cp numbers relative to PBS control) (C. parvum [2]): significantly inhibited

Molecule: C[C@H](CCC(=O)O)[C@H]1CC[C@H]2[C@@H]3CC[C@@H]4C[C@H](O)CC[C@]4(C)[C@H]3C[C@H](O)[C@]12C [deoxycholic acid]
host toxicity in screen (HCT-8 cells [9]): significant host toxicity

Molecule: c1ccc2[nH]ccc2c1 [indole]
Mitotracker staining of Cp mitosomes (Cp mitosome): significantly decreased Mitotracker staining
median survival time (C. parvum [3]; 50 mg/kg BID 7 days, vehicle 11 dpi): 17 dpi
Cp oocysts shed in feces (C. parvum [3]; 50 mg/kg oral gavage twice daily 7 days, by 5 dpi): no effect
EC50 (C. parvum [1]; [13]): 411 µM
EC90 (C. parvum [1]; [14]): 880 µM
Cp infection, treatment started 4 hpi (C. parvum [1]; EC90 concentrations): significantly inhibited Cp infection
Cp growth, treatment 0 – 4 hpi only (C. parvum [1]; EC90 concentrations): neither indole nor 7CNI inhibited Cp growth
Cp infection after pre-treatment of host cells (C. parvum [1]; EC90 concentrations, host cells pre-treated 20 h before infection): did not affect subsequent Cp infection
EC90 (C. parvum [1]; read-out: EC90 for Cp, HCT-8 cells): 877 µM
Cp sensitivity in AhR KO cells (C. parvum [10]): remained sensitive
Cp growth recovery after washout, 2 x EC90 (C. parvum [4]; ALI, treated 48 h at 2 x EC90 concentration): no recovery
time after washout to significant recovery in Cp growth (C. parvum [4]; ALI): 2 days
Cp growth recovery after washout, EC90 (C. parvum [4]; ALI, treated 48 h at EC90 concentration): Some growth recovery (though not significant)
EC50 (C. parvum [4]): 577 µM
EC90 (C. parvum [4]): 1890 µM
morphology of mature merozoites (1E12 labeling) (C. parvum [5]; 22 h): did not observe any obvious morphological defects
time until which total number of Cp did not significantly differ from DMSO (C. parvum [5]; HCT-8, start of second round of merogony): ~ 16 hpi
life cycle stage progression (C. parvum [5]): delayed progression through sequential life cycle stages
basal and stressed respiratory rate in HCT-8 WT and AhR KO cells (HCT-8 cells [11]; indole 0.5, 1, 2 mM, stressed = after FCCP and oligomycin): significantly impaired in a dose-dependent manner
basal and maximal levels of mitochondrial respiration (OCR) (HCT-8 cells [11]; indole 0.5, 1, 2 mM, 7CNI 0.25, 0.5, 1 mM, dose-dependent): significantly reduced
ATP production rate by glycolysis (HCT-8 cells [11]; [15]): remained similar
ATP production rate by the mitochondria (HCT-8 cells [11]; [15]): significant reduction
spare respiratory capacity (HCT-8 cells [11]; [15]): diminished
total ATP production rate (HCT-8 cells [11]; [15]): lower total ATP production rate

Molecule: C[C@H](CCC(=O)O)[C@H]1CC[C@H]2[C@@H]3CC[C@@H]4C[C@H](O)CC[C@]4(C)[C@H]3CC[C@]12C [lithocholic acid]
host toxicity in screen (HCT-8 cells [9]): significant host toxicity
effect on Cp growth (Cp numbers relative to PBS control) (C. parvum [2]): significantly inhibited

Molecule: CC[C@H]1/C=C/C=C/C[C@@H](C)[C@H](O)[C@@](C)(O)C(=O)[C@@H](C)[C@H](O)[C@@H](C)C(=O)[C@@H](C)[C@H](O)[C@@H](C)/C=C/C(=O)O[C@@H]2[C@H](C)[C@H](CC1)O[C@]1(CC[C@H](C)[C@H](C[C@@H](C)O)O1)[C@H]2C [oligomycin, reference compound]
EC50 (C. parvum [1]; Cryptosporidium parvum, read-out: Cp EC50, OxPhos inhibitors): 20.6 µM
host cell toxicity at Cp-inhibitory levels (HCT-8 cells [6]): not due to host cell toxicity

Molecule: CCCCC[C@H](O)/C=C/[C@H]1[C@H](O)CC(=O)[C@@H]1C/C=C\CCCC(=O)O [prostaglandin E2]
host toxicity in screen (HCT-8 cells [9]): significant host toxicity

EC50 (C. parvum [1]; [13]): 213 µM
Fold selectivity (host EC50 divided by Cp EC50) (C. parvum [1]; HCT-8 cells): 44.6 fold
Molecule: Cc1ncc(CO)c(C=O)c1O [pyridoxal hydrochloride]
effect on Cp growth (Cp numbers relative to PBS control) (C. parvum [2]): significantly inhibited

Molecule: fumaric
effect on Cp growth (Cp numbers relative to PBS control) (C. parvum [2]): impair growth

Molecule: poly(I:C)
C. parvum load (C. parvum [12]): reduced C. parvum load

Molecule: propionic
effect on Cp growth (Cp numbers relative to PBS control) (C. parvum [2]): impair growth
